Data set [1] concerns GABA transporter. As to the kind of experiment: Inhibition of GABA transporter at 10 uM.
Data set [2] concerns Rattus norvegicus. As to the kind of experiment: Increase in lean body mass in Sprague-Dawley DIO rat at 10 mg/kg/day, po after 28 days. Type of data set: functional, organism-based. In a few lines:
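DIO rats weighing 700–800 g at start, n = 12/group, food and water ad libitum. Compound admixed into low fat diet for 28 days; delivered doses (1, 3 or 10 mg/kg/day) calculated from food consumption. Body composition by DEXA scanning, expressed as percent change from day 0 baseline; average plasma levels taken at the 10 mg/kg/day dose.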

A short description of data set [3]: Ratio of drug level in brain to plasma in po dosed rat. In kind it is ADME, organism-based. The conditions noted are these: read-out: BPR.
Data set [4] has as its target T1, Neuropeptide Y receptor type 1 (Homo sapiens, UniProt P25929).
T1 sequence (P25929 whole entry): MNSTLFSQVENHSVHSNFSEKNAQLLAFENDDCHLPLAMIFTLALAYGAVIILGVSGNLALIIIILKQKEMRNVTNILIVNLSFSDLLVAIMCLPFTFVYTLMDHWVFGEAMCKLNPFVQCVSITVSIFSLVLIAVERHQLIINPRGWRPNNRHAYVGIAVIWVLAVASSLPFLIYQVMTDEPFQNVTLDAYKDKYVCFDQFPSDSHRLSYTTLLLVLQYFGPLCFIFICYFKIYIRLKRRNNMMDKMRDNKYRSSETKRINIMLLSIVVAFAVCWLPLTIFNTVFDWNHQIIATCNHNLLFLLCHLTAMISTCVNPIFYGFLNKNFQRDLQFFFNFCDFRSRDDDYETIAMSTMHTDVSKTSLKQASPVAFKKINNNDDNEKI
As to the kind of experiment: Binding affinity to human NPY Y1 receptor.

Data set [5] in a line: Inhibition of chloride channel at 10 uM. The method in brief: (§1)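 Counterscreen panel of 60 receptors, enzymes and ion channels; inhibition of binding measured at 10 µM.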
The species named for data set [6] is Rattus norvegicus. As to the kind of experiment: Antagonism of galanin-induced food intake in rat. Type of data set: functional, organism-based.
The target in data set [7] is Neuropeptide Y receptor type 5 (Homo sapiens, UniProt Q15761). The experiment in a line: Displacement of [125]PYY from human chimeric NPY Y5 receptor expressed in CHOK1 cells. In kind it is cell-based. The following applies: cho-k1. The method in brief:
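Binding to human chimeric Y5 receptor expressed in CHO-K1 cells; Ki values are the average of two determinations.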

Data set [8] in a line: Inhibition of potassium channel at 10 uM. In a few lines: as §1
Data set [9] addresses 5-hydroxytryptamine receptor 2A (Homo sapiens) (UniProt P28223). As to the kind of experiment: Inhibition of 5HT2A receptor at 10 uM. The method in brief: as §1

pKi: −log10 of the molar value. Calls of active or inactive are those of the source. The calls are words filed in the database; no cut-off is given here.

Chain of Neuropeptide Y receptor type 5 (Q15761 whole entry, looked up): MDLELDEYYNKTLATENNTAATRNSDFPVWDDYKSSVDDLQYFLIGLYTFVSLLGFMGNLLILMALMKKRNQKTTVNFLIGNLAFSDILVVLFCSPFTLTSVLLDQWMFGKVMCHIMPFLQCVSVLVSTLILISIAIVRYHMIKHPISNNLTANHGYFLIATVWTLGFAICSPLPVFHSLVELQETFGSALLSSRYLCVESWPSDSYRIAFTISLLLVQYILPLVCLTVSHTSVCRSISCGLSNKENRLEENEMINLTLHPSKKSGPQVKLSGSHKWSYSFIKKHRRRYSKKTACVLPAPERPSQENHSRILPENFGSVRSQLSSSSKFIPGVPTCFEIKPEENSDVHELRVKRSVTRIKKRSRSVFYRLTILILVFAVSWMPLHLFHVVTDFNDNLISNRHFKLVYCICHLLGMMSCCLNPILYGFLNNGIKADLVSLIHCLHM
Chain of 5-hydroxytryptamine receptor 2A (Homo sapiens) (P28223 whole entry): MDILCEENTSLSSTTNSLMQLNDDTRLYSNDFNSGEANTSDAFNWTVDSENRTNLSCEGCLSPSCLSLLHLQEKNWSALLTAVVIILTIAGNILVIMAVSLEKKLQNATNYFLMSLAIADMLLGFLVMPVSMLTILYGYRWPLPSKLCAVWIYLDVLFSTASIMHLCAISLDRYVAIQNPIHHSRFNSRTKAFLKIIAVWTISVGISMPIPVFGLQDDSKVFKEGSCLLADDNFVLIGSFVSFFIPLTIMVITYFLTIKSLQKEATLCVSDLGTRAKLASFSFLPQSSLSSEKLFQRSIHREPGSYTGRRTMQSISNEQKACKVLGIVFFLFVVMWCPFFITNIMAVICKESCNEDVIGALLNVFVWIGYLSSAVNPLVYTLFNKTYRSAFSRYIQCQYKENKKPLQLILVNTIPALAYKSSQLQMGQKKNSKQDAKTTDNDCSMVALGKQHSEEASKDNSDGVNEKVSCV

`CC(=O)N1CCC(N(C)C(=O)N[C@H]2CC[C@H](c3cc(F)cc(F)c3)CC2)CC1`: the inhibition in data set [1] is below 10%; in data set [5] it was below 25%; in [8], below 25%; in [9], below 10%. Further, the outcome in [2] was Active. The Kp in [3] was found to be 0.3. In addition, the pKi in [4] is below 5.00; in [7] it was 8.74. Also, the result in data set [6] was inactive.

A word on the inhibition: it is the drop in the measured response relative to a control, in per cent. What is called pKi is the Ki on a negative log10 scale, so that one unit is a factor of ten.

(Values after ChEMBL document CHEMBL1143109, “Discovery of novel orally active ureido NPY Y5 receptor antagonists” (Bioorg Med Chem Lett, 2008).)
